Measurements: ChEMBL document CHEMBL2346534, “Design, synthesis and in vitro anti-proliferative activity of 4,6-quinazolinediamines as potent EGFR-TK inhibitors” (Eur J Med Chem, 2013)

Key:
SK-MEL-28 = assay: Cytotoxicity against human SK-MEL-28 cells assessed as cell growth at 10^-5 M after 48 hrs by SRB assay; assay type: functional; conditions: SK-MEL-28, 48 h, read-out: Activity
In short: (§1)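 NCI 60-panel single-dose primary screen at 10^-5 M. Cells are grown in RPMI 1640 with 5% FBS and 2 mM L-glutamine and preincubated 24 h at 37 °C. Drug exposure is 48 h. Cells are TCA-fixed, stained with SRB and absorbance is read at 515 nm. Results are reported as percent growth of treated cells versus untreated controls, corrected using time-zero plates.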

MDA-MB-435 = assay: Cytotoxicity against human MDA-MB-435 cells assessed as cell growth at 10^-5 M after 48 hrs by SRB assay; assay type: functional; conditions: MDA-MB-435, 48 h, read-out: Activity
In short: (§2)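 NCI 60 single-dose screen at 10^-5 M. Cells in RPMI 1640 with 5% FBS and 2 mM L-glutamine, preincubated 24 h at 37 °C/5% CO2. Drug from DMSO stock, then 48 h exposure. TCA fixation, SRB staining, absorbance at 515 nm. Result given as percent growth of treated cells relative to untreated control.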

M14 = assay: Cytotoxicity against human M14 cells assessed as cell growth at 10^-5 M after 48 hrs by SRB assay; assay type: functional; conditions: M14, 48 h, read-out: Activity; in short: as §2
Malme-3M = assay: Cytotoxicity against human MALME-3M cells assessed as cell growth at 10^-5 M after 48 hrs by SRB assay; assay type: functional; conditions: read-out: Activity; in short: as §2
U-251 = assay: Cytotoxicity against human U251 cells assessed as cell growth at 10^-5 M after 48 hrs by SRB assay; assay type: functional; conditions: U-251, 48 h, read-out: Activity
In short: (§3)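 NCI primary single-dose screen at 10^-5 M. Cells grown in RPMI 1640 with 5% FBS and 2 mM L-glutamine, given 24 h before drug addition, then 48 h exposure at 37 °C, 5% CO2. Cells TCA-fixed, stained with SRB, read at 515 nm. Reported as percent growth of treated cells relative to untreated controls.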

SNB-19 = assay: Cytotoxicity against human SNB19 cells assessed as cell growth at 10^-5 M after 48 hrs by SRB assay; assay type: functional; conditions: SNB-19, 48 h, read-out: Activity; in short: as §1
SF-539 = assay: Cytotoxicity against human SF539 cells assessed as cell growth at 10^-5 M after 48 hrs by SRB assay; assay type: functional; conditions: SF-539, 48 h, read-out: Activity; in short: as §1
SF-295 = assay: Cytotoxicity against human SF295 cells assessed as cell growth at 10^-5 M after 48 hrs by SRB assay; assay type: functional; conditions: SF-295, 48 h, read-out: Activity; in short: as §1
SF-268 = assay: Cytotoxicity against human SF268 cells assessed as cell growth at 10^-5 M after 48 hrs by SRB assay; assay type: functional; conditions: SF-268, 48 h, read-out: Activity; in short: as §1
SW-620 = assay: Cytotoxicity against human SW620 cells assessed as cell growth at 10^-5 M after 48 hrs by SRB assay; assay type: functional; conditions: SW-620, 48 h, read-out: Activity; in short: as §3
HCT-116 = assay: Cytotoxicity against human HCT116 cells assessed as cell growth at 10^-5 M after 48 hrs by SRB assay; assay type: functional; conditions: HCT-116, 48 h, read-out: Activity; in short: as §2
HCC 2998 = assay: Cytotoxicity against human HCC2998 cells assessed as cell growth at 10^-5 M after 48 hrs by SRB assay; assay type: functional; conditions: HCC 2998, 48 h, read-out: Activity; in short: as §2
NCI-H460 = assay: Cytotoxicity against human NCI-H460 cells assessed as cell growth at 10^-5 M after 48 hrs by SRB assay; assay type: functional; conditions: NCI-H460, 48 h, read-out: Activity; in short: as §1
NCI-H322M = assay: Cytotoxicity against human NCI-H322M cells assessed as cell growth at 10^-5 M after 48 hrs by SRB assay; assay type: functional; conditions: read-out: Activity; in short: as §1
NCI-H226 = assay: Cytotoxicity against human NCI-H226 cells assessed as cell growth at 10^-5 M after 48 hrs by SRB assay; assay type: functional; conditions: NCI-H226, 48 h, read-out: Activity; in short: as §1
HOP-62 = assay: Cytotoxicity against human HOP62 cells assessed as cell growth at 10^-5 M after 48 hrs by SRB assay; assay type: functional; conditions: HOP-62, 48 h, read-out: Activity; in short: as §2
MOLT-4 = assay: Cytotoxicity against human MOLT4 cells assessed as cell growth at 10^-5 M after 48 hrs by SRB assay; assay type: functional; conditions: MOLT-4, 48 h, read-out: Activity; in short: as §1
K562 = assay: Cytotoxicity against human K562 cells assessed as cell growth at 10^-5 M after 48 hrs by SRB assay; assay type: functional; conditions: K562, 48 h, read-out: Activity; in short: as §2
CCRF-CEM = assay: Cytotoxicity against human CCRF-CEM cells assessed as cell growth at 10^-5 M after 48 hrs by SRB assay; assay type: functional; conditions: read-out: Activity; in short: as §2
MDA-MB-468 = assay: Cytotoxicity against human MDA-MB-468 cells assessed as cell growth at 10^-5 M after 48 hrs by SRB assay; assay type: functional; conditions: MDA-MB-468, 48 h, read-out: Activity; in short: as §1
T47D = assay: Cytotoxicity against human T47D cells assessed as cell growth at 10^-5 M after 48 hrs by SRB assay; assay type: functional; conditions: read-out: Activity; in short: as §3
MDA-MB-231 = assay: Cytotoxicity against human MDA-MB-231 cells assessed as cell growth at 10^-5 M after 48 hrs by SRB assay; assay type: functional; conditions: MDA-MB-231, 48 h, read-out: Activity; in short: as §2
MCF7 = assay: Cytotoxicity against human MCF7 cells assessed as cell growth at 10^-5 M after 48 hrs by SRB assay; assay type: functional; conditions: MCF7, 48 h, read-out: Activity; in short: as §2
SN12C = assay: Cytotoxicity against human SN12C cells assessed as cell growth at 10^-5 M after 48 hrs by SRB assay; assay type: functional; conditions: read-out: Activity; in short: as §1
CAKI-1 = assay: Cytotoxicity against human Caki1 cells assessed as cell growth at 10^-5 M after 48 hrs by SRB assay; assay type: functional; conditions: CAKI-1, 48 h, read-out: Activity; in short: as §2
A498 = assay: Cytotoxicity against human A498 cells assessed as cell growth at 10^-5 M after 48 hrs by SRB assay; assay type: functional; conditions: A498, 48 h, read-out: Activity; in short: as §2
786-0 = assay: Cytotoxicity against human 786-0 cells assessed as cell growth at 10^-5 M after 48 hrs by SRB assay; assay type: functional; conditions: 786-0, 48 h, read-out: Activity; in short: as §2
SK-OV-3 = assay: Cytotoxicity against human SKOV3 cells assessed as cell growth at 10^-5 M after 48 hrs by SRB assay; assay type: functional; conditions: SK-OV-3, 48 h, read-out: Activity; in short: as §1
[1] = Cytotoxicity against human NCI-ADR-RES cells assessed as cell growth at 10^-5 M after 48 hrs by SRB assay; assay type: functional; conditions: read-out: Activity; in short: as §1
IGROV-1 = assay: Cytotoxicity against human IGROV1 cells assessed as cell growth at 10^-5 M after 48 hrs by SRB assay; assay type: functional; conditions: IGROV-1, 48 h, read-out: Activity; in short: as §2
UACC-62 = assay: Cytotoxicity against human UACC62 cells assessed as cell growth at 10^-5 M after 48 hrs by SRB assay; assay type: functional; conditions: UACC-62, 48 h, read-out: Activity; in short: as §3
[2] = biological target: Epidermal growth factor receptor (Homo sapiens, UniProt P00533); conditions: at 10 µM;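 note: EGFR tyrosine kinase activity on a poly(Glu,Tyr) substrate, read out by Kinase-Glo Plus luminescence after a 40 min reaction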
Sequence of Epidermal growth factor receptor (P00533 whole entry): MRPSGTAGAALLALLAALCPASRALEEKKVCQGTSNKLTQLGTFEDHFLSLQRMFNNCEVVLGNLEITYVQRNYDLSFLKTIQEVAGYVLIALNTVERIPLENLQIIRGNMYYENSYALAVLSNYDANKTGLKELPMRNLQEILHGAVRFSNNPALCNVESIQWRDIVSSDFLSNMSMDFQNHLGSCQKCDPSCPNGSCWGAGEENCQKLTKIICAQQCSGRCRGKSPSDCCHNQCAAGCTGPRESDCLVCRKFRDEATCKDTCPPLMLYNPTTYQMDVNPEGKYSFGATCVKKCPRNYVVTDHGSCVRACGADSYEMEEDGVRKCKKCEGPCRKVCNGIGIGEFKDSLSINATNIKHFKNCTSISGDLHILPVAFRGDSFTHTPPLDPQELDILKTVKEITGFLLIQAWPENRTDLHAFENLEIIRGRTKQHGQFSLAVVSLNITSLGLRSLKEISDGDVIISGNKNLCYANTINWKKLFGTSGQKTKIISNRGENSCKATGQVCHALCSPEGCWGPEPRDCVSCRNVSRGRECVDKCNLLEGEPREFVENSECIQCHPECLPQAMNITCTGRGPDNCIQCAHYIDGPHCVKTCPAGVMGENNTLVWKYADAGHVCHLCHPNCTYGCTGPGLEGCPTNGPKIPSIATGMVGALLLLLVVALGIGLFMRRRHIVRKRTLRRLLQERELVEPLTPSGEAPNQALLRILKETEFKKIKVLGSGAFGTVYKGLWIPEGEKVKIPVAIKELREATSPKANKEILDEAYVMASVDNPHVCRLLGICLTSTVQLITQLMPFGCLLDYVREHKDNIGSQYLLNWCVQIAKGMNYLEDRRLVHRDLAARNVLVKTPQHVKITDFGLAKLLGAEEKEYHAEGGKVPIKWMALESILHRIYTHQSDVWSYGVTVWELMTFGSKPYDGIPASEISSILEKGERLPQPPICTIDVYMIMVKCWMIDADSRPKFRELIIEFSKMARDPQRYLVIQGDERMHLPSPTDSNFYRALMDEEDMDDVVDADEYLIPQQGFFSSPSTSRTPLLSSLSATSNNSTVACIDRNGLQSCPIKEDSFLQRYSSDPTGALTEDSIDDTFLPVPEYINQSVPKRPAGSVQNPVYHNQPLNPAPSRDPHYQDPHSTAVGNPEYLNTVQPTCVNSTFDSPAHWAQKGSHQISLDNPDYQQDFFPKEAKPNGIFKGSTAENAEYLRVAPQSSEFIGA

| SMILES | growth at 10 µM (SK-MEL-28) | growth at 10 µM (MDA-MB-435) | growth at 10 µM (M14) | growth at 10 µM (Malme-3M) | growth at 10 µM (U-251) | growth at 10 µM (SNB-19) | growth at 10 µM (SF-539) | growth at 10 µM (SF-295) | growth at 10 µM (SF-268) | growth at 10 µM (SW-620) | growth at 10 µM (HCT-116) | growth at 10 µM (HCC 2998) | growth at 10 µM (NCI-H460) | growth at 10 µM (NCI-H322M) | growth at 10 µM (NCI-H226) | growth at 10 µM (HOP-62) | growth at 10 µM (MOLT-4) | growth at 10 µM (K562) | growth at 10 µM (CCRF-CEM) | growth at 10 µM (MDA-MB-468) | other results |
| --- | --- | --- | --- | --- | --- | --- | --- | --- | --- | --- | --- | --- | --- | --- | --- | --- | --- | --- | --- | --- | --- |
| C#Cc1cccc(Nc2ncnc3ccc(N/C=C(\C#N)C(=O)OCC)cc23)c1 | 103% | 92% | 114% | 119% | 85.4% | 85.1% | 97.8% | 95.6% | 94.4% | 105% | 103% | 102% | 100% | 52.3% | 89.8% | 99.9% | 87.5% | 96.4% | 103% | 40.4% | growth at 10 µM (T47D): 73.4%; growth at 10 µM (MDA-MB-231): 97.2%; growth at 10 µM (MCF7): 96.8%; growth at 10 µM (SN12C): 97.1%; growth at 10 µM (CAKI-1): 56.1%; growth at 10 µM (A498): 82.5%; growth at 10 µM (786-0): 91.7%; growth at 10 µM (SK-OV-3): 97%; growth at 10 µM [1]: 100%; growth at 10 µM (IGROV-1): 77.4%; growth at 10 µM (UACC-62): 104%; inhibition [2]: 95% |
| NC(=O)Nc1ccc2ncnc(Nc3cccc(O)c3)c2c1 | 114% | 101% | 102% | 121% | 87.8% | 93.1% | 109% | 98.1% | 85.4% | 99.1% | 109% | 102% | 108% | 83.5% | 102% | 92.8% | 98.8% | 103% | 108% | 67.9% | growth at 10 µM (T47D): 76.6%; growth at 10 µM (MDA-MB-231): 104%; growth at 10 µM (MCF7): 97.3%; growth at 10 µM (SN12C): 94.9%; growth at 10 µM (CAKI-1): 84.8%; growth at 10 µM (A498): 77.4%; growth at 10 µM (786-0): 92.6%; growth at 10 µM (SK-OV-3): 87.5%; growth at 10 µM [1]: 96.8%; growth at 10 µM (IGROV-1): 107%; growth at 10 µM (UACC-62): 105%; inhibition [2]: 100% |
| NC(=O)Nc1ccc2ncnc(Nc3ccc(Cl)cc3)c2c1 | 106% | 97.8% | 107% | 117% | 95.7% | 78.6% | 95.7% | 90.7% | 79.7% | 99.1% | 96.4% | 97.9% | 88% | 18% | 99.8% | 86.2% | 71.2% | 71.4% | 96% | -7.15% | growth at 10 µM (T47D): 61.6%; growth at 10 µM (MDA-MB-231): 89.3%; growth at 10 µM (MCF7): 86.5%; growth at 10 µM (SN12C): 81.9%; growth at 10 µM (CAKI-1): 40.1%; growth at 10 µM (A498): 43.4%; growth at 10 µM (786-0): 85.9%; growth at 10 µM (SK-OV-3): 30.2%; growth at 10 µM [1]: 88.7%; growth at 10 µM (IGROV-1): 61%; growth at 10 µM (UACC-62): 87.9%; inhibition [2]: 100% |
